Data from ChEMBL document CHEMBL5154764, “Development of small molecules that work cooperatively with ciprofloxacin to clear salmonella biofilms in a chronic gallbladder carriage model” (Eur J Med Chem, 2022).
Activity calls are given as the source filed them. The calls are words filed in the database; no cut-off is given here.

Tests used:
Salmonella typhimurium [1] = assay: Antibiofilm activity against Salmonella typhimurium ATCC 14028 assessed as biofilm dispersal effect incubated for 24 hrs by crystal violet staining based spectrophotometry; format: functional, organism-based, Salmonella enterica subsp. enterica serovar Typhimurium; conditions: Salmonella enterica, ATCC 14028, 24 h
Summary of the method: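 Biofilms grown 24 h at 30 °C with nutation in TSB diluted 1:20, from 1:100-diluted LB overnight cultures set to OD600 0.8. Crystal violet staining, acetic acid solubilization, 570 nm read-out. EC50 from variable-slope fit of % biofilm remaining vs log concentration. Mean ± SD of three biological replicates.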

Salmonella typhimurium [2] = assay: Antibiofilm activity against Salmonella typhimurium ATCC 14028 assessed as inhibition of biofilm formation incubated for 24 hrs by crystal violet staining based spectrophotometry; format: functional, organism-based, Salmonella enterica subsp. enterica serovar Typhimurium; conditions: Salmonella enterica, ATCC 14028, 24 h
Summary of the method: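 LB overnight cultures (37 °C) set to OD600 0.8, diluted 1:100 into TSB diluted 1:20 in water. Compound at 0.2–100 μM or DMSO added at inoculation. Grown 24 h at 30 °C with nutation, washed, heat-fixed (60 °C, 1 h), stained with crystal violet, dye solubilized in acetic acid, read at 570 nm. IC50 from variable-slope fit of % biofilm vs log concentration. Mean ± SD of three biological replicates.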

Salmonella typhimurium [3] = assay: Antibacterial activity against Salmonella typhimurium ATCC 14028 assessed as bacterial growth inhibition at >=100 uM; format: functional, organism-based; conditions: Salmonella enterica subsp. enterica serovar Typhimurium
Salmonella typhimurium [4] = assay: Antibacterial activity against Salmonella typhimurium ATCC 14028 assessed as bacterial growth inhibition at >= 50 uM; format: functional, organism-based; conditions: Salmonella enterica subsp. enterica serovar Typhimurium
Salmonella typhimurium [5] = assay: Antibacterial activity against Salmonella typhimurium ATCC 14028 assessed as bacterial growth inhibition at >=12.5 uM; format: functional, organism-based; conditions: Salmonella enterica subsp. enterica serovar Typhimurium
Salmonella typhimurium [6] = assay: (§1) Antibacterial activity against Salmonella typhimurium ATCC 14028 infected in 129X1/SvJ NRAMP +/+ mouse gallstone model assessed as log reduction in bacterial burden in gallblader at 5 mg/kg/day, ip administered for 5 to 15 consecutive days of post infection and measured on day 15 in presence of 1 mg/kg/day ciprofloxacin; format: functional, Salmonella enterica subsp. enterica serovar Typhimurium; conditions: time 10 day
Summary of the method: (§2)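 129X1/SvJ NRAMP+/+ mice given a lithogenic diet (chow plus 1% cholesterol, 0.5% cholic acid) for 8 weeks. Infected i.p. with ~10^3 CFU in 200 μL PBS. Treated daily i.p. on days 5–15 post-infection; vehicle 5% DMSO in PBS. Day 15: gallbladder, liver and spleen homogenized in 1 mL PBS, serially diluted and plated on LB agar (37 °C, 16 h) for CFU counts. One-way ANOVA with Tukey correction.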

Salmonella typhimurium [7] = assay: as §1, with “at 10” for “at 5”, “administered from” for “administered for”, “days” for “days of post infection”; format: functional, Salmonella enterica subsp. enterica serovar Typhimurium; conditions: time 10 day
Salmonella typhimurium [8] = assay: as §1, with “as” for “as log”, “in spleen” for “in gallblader”, “of 4” for “of 1”; format: functional, organism-based; conditions: Salmonella enterica subsp. enterica serovar Typhimurium, time 10.0 day; summary of the method: as §2
Salmonella typhimurium [9] = assay: as §1, with “as” for “as log”, “of 4” for “of 1”; format: functional, organism-based; conditions: Salmonella enterica subsp. enterica serovar Typhimurium, time 10.0 day; summary of the method: as §2
Salmonella typhimurium [10] = assay: as §1, with “as” for “as log”, “in liver” for “in gallblader”, “of 4” for “of 1”; format: functional, organism-based; conditions: Salmonella enterica subsp. enterica serovar Typhimurium, time 10.0 day; summary of the method: as §2
Salmonella typhimurium [11] = assay: Antibacterial activity against Salmonella typhimurium ATCC 14028 infected in 129X1/SvJ NRAMP +/+ mouse gallstone model assessed as reduction in bacterial burden in liver at 2 mg/kg/day, ip administered from 5 to 15 consecutive days and measured on day 15; format: functional, organism-based; conditions: Salmonella enterica subsp. enterica serovar Typhimurium, time 10.0 day; summary of the method: as §2
Salmonella typhimurium [12] = assay: Antibacterial activity against Salmonella typhimurium ATCC 14028 infected in 129X1/SvJ NRAMP +/+ mouse gallstone model assessed as log reduction in bacterial burden in gallblader at 4 mg/kg/day, ip administered from 5 to 15 consecutive days and measured on day 15; format: functional, Salmonella enterica subsp. enterica serovar Typhimurium; conditions: time 10 day; summary of the method: as §2
Salmonella typhimurium [13] = assay: Antibacterial activity against Salmonella typhimurium ATCC 14028 infected in 129X1/SvJ NRAMP +/+ mouse gallstone model assessed as reduction in bacterial burden in spleen at 2 mg/kg/day, ip administered from 5 to 15 consecutive days and measured on day 15; format: functional, organism-based; conditions: Salmonella enterica subsp. enterica serovar Typhimurium, time 10.0 day; summary of the method: as §2

SMILES | EC50 (Salmonella typhimurium [1]) | IC50 (Salmonella typhimurium [2]) | also measured
CN(Cc1ccsc1)CC1CCN(CCc2ccc(F)c(F)c2)CC1 | 87 µM | 3 µM | –
CN(Cc1ccsc1)CC1CCN(CCc2c(F)cccc2F)CC1 | 138 µM | 6.3 µM | –
CN(Cc1ccsc1)CC1CCN(CCc2cccc(Br)c2)CC1 | 83 µM | 3.6 µM | growth inhibition (GI) (Salmonella typhimurium [3]): Active
CN(Cc1ccsc1)CC1CCN(CCc2cccc(Cl)c2)CC1 | 135 µM | 2 µM | growth inhibition (GI) (Salmonella typhimurium [3]): Active
CN(Cc1ccsc1)CC1CCN(CCc2ccc(-c3ccccc3)cc2)CC1 | – | – | growth inhibition (GI) (Salmonella typhimurium [5]): Active; log(activity) (Salmonella typhimurium [6]): 3.5
CN(Cc1ccsc1)CC1CCNCC1 | 442 µM | 138 µM | –
CN(Cc1ccsc1)CC1CCN(CCc2ccc(Cl)c(Cl)c2)CC1 | 45 µM | 1.4 µM | growth inhibition (GI) (Salmonella typhimurium [4]): Active
CN(Cc1ccsc1)CC1CCN(CCc2ccccc2F)CC1 | 829 µM | 5.7 µM | log(activity) (Salmonella typhimurium [7]): 3; log(activity) (Salmonella typhimurium [6]): 2
CN(Cc1ccsc1)CC1CCN(CCc2cccc(-c3ccccc3)c2)CC1 | 31 µM | 1.8 µM | growth inhibition (GI) (Salmonella typhimurium [5]): Active
CN(Cc1ccsc1)CC1CCN(Cc2ccc(F)c(F)c2)CC1 | 3800 µM | 7.2 µM | –
CN(Cc1ccsc1)CC1CCN(Cc2ccc(I)cc2)CC1 | 77 µM | 5.7 µM | –
Cc1ccccc1CN1CCC(CN(C)Cc2ccsc2)CC1 | 247 µM | 6.3 µM | –
CN(Cc1ccsc1)CC1CCN(Cc2ccc(F)cc2)CC1 | 443 µM | 12.9 µM | –
CN(Cc1ccsc1)CC1CCN(CCCc2ccccc2F)CC1 | 221 µM | 11.5 µM | –
CN(Cc1ccsc1)CC1CCN(Cc2ccccc2F)CC1 | 125 µM | 8.8 µM | –
CC(C)c1ccc(CCN2CCC(CN(C)Cc3ccsc3)CC2)cc1 | 123 µM | 2.3 µM | growth inhibition (GI) (Salmonella typhimurium [5]): Active
CN(Cc1ccsc1)CC1CCN(CCc2cc(Br)cc(Br)c2)CC1 | 42 µM | 3.4 µM | growth inhibition (GI) (Salmonella typhimurium [3]): Active
CN(Cc1ccsc1)CC1CCN(CCc2cccc(Cl)c2Cl)CC1 | – | – | log(activity) (Salmonella typhimurium [6]): 1.5

SMILES | EC50 (Salmonella typhimurium [1]) | IC50 (Salmonella typhimurium [2]) | also measured
CN(Cc1ccsc1)CC1CCN(CCc2ccc(F)cc2)CC1 | 235 µM | 16.8 µM | –
CN(Cc1ccsc1)CC1CCN(CCc2ccc(Br)c(Br)c2)CC1 | – | – | Activity (Salmonella typhimurium [8]): Active; Activity (Salmonella typhimurium [9]): Active; Activity (Salmonella typhimurium [10]): Active; growth inhibition (GI) (Salmonella typhimurium [5]): Active; log(activity) (Salmonella typhimurium [6]): 4.5
CN(Cc1ccsc1)CC1CCN(CCc2cccc3ccccc23)CC1 | 28 µM | 2.5 µM | growth inhibition (GI) (Salmonella typhimurium [4]): Active
CN(Cc1ccsc1)CC1CCN(Cc2cccc(Br)c2)CC1 | 142 µM | 6.5 µM | –
CN(Cc1ccsc1)CC1CCN(CCc2ccc(Cl)cc2)CC1 | 69 µM | 3 µM | –
CN(Cc1ccsc1)CC1CCN(CCc2ccc(Br)cc2)CC1 | 57 µM | 3 µM | –
CN(Cc1ccsc1)CC1CCN(CCc2ccc(I)cc2)CC1 | 89 µM | 2.6 µM | growth inhibition (GI) (Salmonella typhimurium [4]): Active
CN(Cc1ccsc1)CC1CCN(Cc2cccc(I)c2)CC1 | 92 µM | 10 µM | –
CNCC1CCN(CCc2ccccc2F)CC1 | – | – | growth inhibition (GI) (Salmonella typhimurium [3]): Active
CN(Cc1ccsc1)CC1CCN(Cc2ccc(Br)c(Br)c2)CC1 | 32 µM | 11.9 µM | –
CN(Cc1ccsc1)CC1CCN(CCc2cccc(F)c2)CC1 | 388 µM | 6.9 µM | –
CN(Cc1ccsc1)CC1CCN(Cc2cccc(Cl)c2Cl)CC1 | 70 µM | 2.7 µM | –
CN(Cc1ccsc1)CC1CCN(Cc2ccc(Cl)cc2)CC1 | 934 µM | 5.9 µM | –
O=C(O)c1cn(C2CC2)c2cc(N3CCNCC3)c(F)cc2c1=O [CIPROFLOXACIN] | – | – | Activity (Salmonella typhimurium [11]): Active; log(activity) (Salmonella typhimurium [12]): 3; Activity (Salmonella typhimurium [13]): Active
CN(Cc1ccsc1)CC1CCN(Cc2c(F)cccc2F)CC1 | > 12000 µM | > 200 µM | growth inhibition (GI) (Salmonella typhimurium [3]): Active
CN(Cc1ccsc1)CC1CCN(CCc2ccc(Cl)cc2Cl)CC1 | 22 µM | 2.5 µM | –
CN(Cc1ccsc1)CC1CCN(CCCc2ccccc2Cl)CC1 | 59 µM | 5.4 µM | –
CN(Cc1ccsc1)CC1CCN(Cc2ccccc2I)CC1 | 79 µM | 5.4 µM | –

Second part, led by results:

EC50 (Salmonella typhimurium [1]) | IC50 (Salmonella typhimurium [2]) | SMILES | also measured
299 µM | 5.2 µM | CN(Cc1ccsc1)CC1CCN(Cc2cccc(Cl)c2)CC1 | –
870 µM | 146 µM | CN(Cc1ccsc1)CC1CCN(Cc2cccc(F)c2F)CC1 | growth inhibition (GI) (Salmonella typhimurium [3]): Active
45 µM | 1.6 µM | CN(Cc1ccsc1)CC1CCN(CCc2cc(Cl)cc(Cl)c2)CC1 | growth inhibition (GI) (Salmonella typhimurium [4]): Active
> 12000 µM | 14.2 µM | CN(Cc1ccsc1)CC1CCN(Cc2cc(F)cc(F)c2)CC1 | –
140 µM | 20.9 µM | CN(Cc1ccsc1)CC1CCN(Cc2ccccc2C(F)(F)F)CC1 | growth inhibition (GI) (Salmonella typhimurium [3]): Active
1810 µM | 2.7 µM | CN(Cc1ccsc1)CC1CCN(Cc2ccccc2Cl)CC1 | –
196 µM | 15.8 µM | CN(Cc1ccsc1)CC1CCN(Cc2cc(Cl)ccc2Cl)CC1 | –
11800 µM | 16.9 µM | COc1ccccc1CCN1CCC(CN(C)Cc2ccsc2)CC1 | –
232 µM | 6 µM | CN(Cc1ccsc1)CC1CCN(CCc2ccccc2Cl)CC1 | –
44 µM | 4 µM | CN(Cc1ccsc1)CC1CCN(CCc2cccc(I)c2)CC1 | –
> 12000 µM | 21.2 µM | CN(Cc1ccsc1)CC1CCN(CCc2ccccc2)CC1 | –
> 12000 µM | 78.1 µM | CN(Cc1ccsc1)CC1CCN(CCCc2ccccc2)CC1 | –
> 12000 µM | 26.7 µM | CN(Cc1ccsc1)CC1CCN(Cc2ccccc2)CC1 | –
> 12000 µM | > 200 µM | CN(Cc1ccsc1)CC1CCN(CCc2cc(F)cc(F)c2)CC1 | growth inhibition (GI) (Salmonella typhimurium [4]): Active
127 µM | 8.5 µM | CN(Cc1ccsc1)CC1CCN(Cc2ccc(Br)cc2)CC1 | –
1050 µM | 8.7 µM | CN(Cc1ccsc1)CC1CCN(Cc2cccc(F)c2)CC1 | –
60 µM | 12.7 µM | CN(Cc1ccsc1)CC1CCN(CCc2ccccc2C(F)(F)F)CC1 | –
308 µM | 7.2 µM | CN(Cc1ccsc1)CC1CCN(CCc2ccccc2Br)CC1 | –
60 µM | 4.3 µM | CN(Cc1ccsc1)CC1CCN(CCc2ccccc2I)CC1 | growth inhibition (GI) (Salmonella typhimurium [4]): Active
79 µM | 4.9 µM | CN(Cc1ccsc1)CC1CCN(Cc2ccccc2Br)CC1 | –
55 µM | 3.9 µM | CN(Cc1ccsc1)CC1CCN(Cc2ccc(Cl)c(Cl)c2)CC1 | –
